Each structure is given as a SMILES string. Activity calls are given as the source filed them. The calls are words filed in the database; no cut-off is given here.

Experimental findings from ChEMBL document CHEMBL2346587, “Design, synthesis, and evaluation of a water-soluble antofine analogue with high antiproliferative and antitumor activity” (Bioorg Med Chem, 2013) are described below.

Data set [1] deals with A549. The data set can be described thus: Inhibition of AKT-mediated mTOR phosphorylation at Ser2448 residue in human A549 cells at 50 to 400 nM after 24 hrs by Western blot analysis. The format is cell-based. The method in brief: (§1)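 A549 cells plated at 3 × 10^5 per 60 mm dish, grown 24 h, then exposed to a concentration series for 24 h. Lysed in boiling SDS sample buffer with NaF and orthovanadate; protein by BCA; 25–50 µg run on 8–15% SDS-PAGE, transferred to PVDF, blocked in 5% milk/PBST, primary antibodies overnight at 4 °C, secondary 1–2 h, ECL detection.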

In data set [2] the test system is A549. The data set can be described thus: Cell cycle arrest in human A549 cells assessed as accumulation at G0/G1 phase at 400 nM after 24 hrs by flow cytometry (reference value: 62.38 %). In kind it is functional. (In general: In flow cytometry, cells or beads pass a laser one at a time.)
Data set [3] has as its system A549. The data set can be described thus: Antitumor activity against paclitaxel-resistant human A549 cells xenografted in athymic nu/nu BALB/c mouse assessed as inhibition of tumor growth at 10 mg/kg, ip administered 35 days post-implantation 3 times a week relative to control. As to conditions: 840 h, route intraperitoneal, read-out: TGI. In kind it is functional. The method in brief: (§2)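 Female athymic BALB/c nu/nu mice, six weeks old; 2 × 10^6 A549 or A549-Pa cells in 0.1 mL RPMI injected s.c. into right flank on day 0. Dosing began at 95–100 mm3 tumour volume: drug in 1% cremophore in PBS given i.p. three times weekly; controls got vehicle; five mice/group. Tumour volume tracked every 3–5 days; tumours excised and weighed at end; sections immunostained for Ki-67.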

Data set [4] in a line: Inhibition of Wnt signaling in human A549 cells assessed as inhibition of […] expression after 24 hrs by Western blot analysis. In kind it is cell-based. In short, it runs like this: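 A549 cells were seeded at 3 × 10^5 per 60 mm dish, grown 24 h, then given graded compound concentrations for 24 h. Lysis was in boiling SDS buffer, with BCA protein assay. 25–50 µg per lane was run on 8–15% SDS-PAGE and blotted to PVDF. Primary antibodies (1:1000–1:2000) went on overnight at 4 °C, then secondary and ECL read-out.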
A general note: In western blotting, separated proteins are transferred to a membrane and probed.

Data set [5] has as its system Mus musculus. The data set can be described thus: Toxicity in paclitaxel-resistant human A549 cells xenografted athymic nu/nu BALB/c mouse assessed as body weight change at 5 to 10 mg/kg, ip administered 3 times a week. The format is organism-based. On the set-up: dose 5-10 mg/kg, route intraperitoneal. The conditions noted are these: in vivo. The method in brief: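 Six-week-old female BALB/c nu/nu mice received 2 × 10^6 A549-Pa cells in 0.1 mL RPMI subcutaneously in the right flank. Dosing began at 95–100 mm3 tumor volume, with five mice per group randomized. Compound in 1% cremophore/PBS was given intraperitoneally three times weekly; controls received equal vehicle volume. Body weight and overt toxicity were monitored.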
(In general: Xenograft models place foreign cells or tissue in a host animal.)

In data set [6] the test system is A549. The data set can be described thus: Inhibition of AKT/c-myc signaling in human A549 cells assessed as reduction in phospho-Rb level at 50 to 400 nM after 24 hrs by Western blot analysis. In kind it is cell-based. The method in brief: as §1
For data set [7], the system named is A549. The data set can be described thus: Inhibition of AKT/c-myc signaling in human A549 cells assessed as reduction in cyclin E protein expression at 50 to 400 nM after 24 hrs by Western blot analysis. In kind it is cell-based. In short, it runs like this:
as §1

For data set [8], the system named is A549. The data set can be described thus: Antitumor activity against human A549 cells xenografted in athymic nu/nu BALB/c mouse assessed as inhibition of Ki-67 expression at 5 to 10 mg/kg, ip administered 35 days post-implantation 3 times a week by immunohistochemistry. The format is functional, organism-based. In short, it runs like this:
as §2

The subject of data set [9] is A549. The data set can be described thus: Effect on CDK2 protein expression at G0/G1 phase in human A549 cells at 50 to 400 nM after 24 hrs by Western blot analysis. The format is functional, cell-based. The method in brief:
as §1

The target of data set [10] is T1, ATP-dependent translocase ABCB1 (Homo sapiens, UniProt P08183). The data set can be described thus: Inhibition of P-gp activity in human paclitaxel-resistant A549 cells potentiation of 5 uM paclitaxel-induced cytotoxicity at 0.1 uM by SRB assay. The conditions noted are these: a549, 0.1 µM. The format is cell-based. In short, it runs like this:
(§3)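 A549-Pa cells plated at 5 × 10^4 cells/well and co-treated for 48 h with the compound (0–200 nM) plus paclitaxel or gefitinib; growth inhibition by SRB assay. Combination index computed at the 50% inhibition level as CI = D1/(Dx)1 + D2/(Dx)2, comparing combined versus single-agent concentrations.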

In data set [11] the test system is A549. The data set can be described thus: Cell cycle arrest in human A549 cells assessed as accumulation at S phase at 50 nM after 24 hrs by flow cytometry (reference value: 13.38 %). The format is functional.
The test system of data set [12] is A549. The data set can be described thus: Cell cycle arrest in human A549 cells assessed as accumulation at G2/M phase at 200 nM after 24 hrs by flow cytometry (reference value: 22.84 %). In kind it is functional.
Data set [13] deals with T1, ATP-dependent translocase ABCB1. The data set can be described thus: Inhibition of P-gp activity in human paclitaxel-resistant A549 cells potentiation of 5 uM gefitinib-induced cytotoxicity at 0.1 uM by SRB assay. In kind it is cell-based. As to conditions: a549, 0.1 µM. The method in brief: as §3
Data set [14] relates to A549. The data set can be described thus: Antitumor activity against paclitaxel-resistant human A549 cells xenografted in athymic nu/nu BALB/c mouse assessed as inhibition of tumor growth at 5 mg/kg, ip administered 35 days post-implantation 3 times a week relative to control. As to conditions: 840 h, route intraperitoneal, read-out: TGI. The format is functional. In short, it runs like this:
as §2

The test system of data set [15] is HCT-15. The data set can be described thus: Cytotoxicity against human HCT15 cells after 72 hrs by SRB assay. In kind it is functional, cell-based. As to conditions: HCT-15, 72 h. In short, it runs like this:
(§4)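 SRB growth assay: 5 × 10^3 cells/well exposed to a concentration series for 72 h; fixed in 10% TCA 30 min at 4 °C, stained with 0.4% SRB in 1% acetic acid 30 min, dye dissolved in 10 mM Tris pH 10.0, absorbance at 515 nm. Viability relative to vehicle control; IC50 by non-linear regression; at least three experiments. A549-Pa is a paclitaxel-resistant A549 subline.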

Data set [16] deals with A549. The data set can be described thus: Cell cycle arrest in human A549 cells assessed as accumulation at sub-G1 phase at 50 nM after 24 hrs by flow cytometry (reference value: 1.40 %). The format is functional.
The test system of data set [17] is A549. The data set can be described thus: Cytotoxicity against human A549 cells after 72 hrs by SRB assay. In kind it is functional, cell-based. The conditions noted are these: A549, 72 h. The method in brief:
as §4

The subject of data set [18] is HCT-116. The data set can be described thus: Cytotoxicity against human HCT116 cells after 72 hrs by SRB assay. The format is functional, cell-based. As to conditions: HCT-116, 72 h. The method in brief: as §4
The target of data set [19] is T1, ATP-dependent translocase ABCB1. The data set can be described thus: Inhibition of P-gp activity in human […] A549 cells potentiation of 10 uM paclitaxel-induced cytotoxicity at 0.2 uM by SRB assay. In kind it is cell-based. The conditions noted are these: a549, 0.2 µM.
Data set [20] has as its system A549. The data set can be described thus: Cell cycle arrest in human A549 cells assessed as accumulation at G2/M phase at 100 nM after 24 hrs by flow cytometry (reference value: 22.84 %). In kind it is functional.
Data set [21] relates to SK-HEP1. The data set can be described thus: Cytotoxicity against human SKHEP1 cells after 72 hrs by SRB assay. The format is functional, cell-based. As to conditions: SK-HEP1, 72 h. The method in brief: as §4
Data set [22] concerns A549. The data set can be described thus: Inhibition of P-gp protein expression level in human paclitaxel-resistant A549 cells at 50 to 200 nM after 48 hrs by Western blot analysis. The format is functional, cell-based. The method in brief:
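A549-Pa cells, with parent A549 for comparison, were exposed to compound for 48 h. Lysates were made in boiling SDS sample buffer and protein measured by BCA. Equal protein (25–50 µg) was run on 8–15% SDS-PAGE, transferred to PVDF and blocked in 5% milk/PBST. Anti-P-gp primary was applied overnight at 4 °C, then secondary antibody and ECL detection.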

Data set [23] concerns the target T1, ATP-dependent translocase ABCB1. The data set can be described thus: Inhibition of P-gp activity in human paclitaxel-resistant A549 cells assessed as rhodamine 123 accumulation at 50 nM after 72 hrs by FACS analysis (reference value: 14.4 %). In kind it is cell-based. On the set-up: scale not given: the % may be the effect or the level left. As to conditions: a549, 72 h, 0.05 µM.

T1 sequence (P08183 whole entry): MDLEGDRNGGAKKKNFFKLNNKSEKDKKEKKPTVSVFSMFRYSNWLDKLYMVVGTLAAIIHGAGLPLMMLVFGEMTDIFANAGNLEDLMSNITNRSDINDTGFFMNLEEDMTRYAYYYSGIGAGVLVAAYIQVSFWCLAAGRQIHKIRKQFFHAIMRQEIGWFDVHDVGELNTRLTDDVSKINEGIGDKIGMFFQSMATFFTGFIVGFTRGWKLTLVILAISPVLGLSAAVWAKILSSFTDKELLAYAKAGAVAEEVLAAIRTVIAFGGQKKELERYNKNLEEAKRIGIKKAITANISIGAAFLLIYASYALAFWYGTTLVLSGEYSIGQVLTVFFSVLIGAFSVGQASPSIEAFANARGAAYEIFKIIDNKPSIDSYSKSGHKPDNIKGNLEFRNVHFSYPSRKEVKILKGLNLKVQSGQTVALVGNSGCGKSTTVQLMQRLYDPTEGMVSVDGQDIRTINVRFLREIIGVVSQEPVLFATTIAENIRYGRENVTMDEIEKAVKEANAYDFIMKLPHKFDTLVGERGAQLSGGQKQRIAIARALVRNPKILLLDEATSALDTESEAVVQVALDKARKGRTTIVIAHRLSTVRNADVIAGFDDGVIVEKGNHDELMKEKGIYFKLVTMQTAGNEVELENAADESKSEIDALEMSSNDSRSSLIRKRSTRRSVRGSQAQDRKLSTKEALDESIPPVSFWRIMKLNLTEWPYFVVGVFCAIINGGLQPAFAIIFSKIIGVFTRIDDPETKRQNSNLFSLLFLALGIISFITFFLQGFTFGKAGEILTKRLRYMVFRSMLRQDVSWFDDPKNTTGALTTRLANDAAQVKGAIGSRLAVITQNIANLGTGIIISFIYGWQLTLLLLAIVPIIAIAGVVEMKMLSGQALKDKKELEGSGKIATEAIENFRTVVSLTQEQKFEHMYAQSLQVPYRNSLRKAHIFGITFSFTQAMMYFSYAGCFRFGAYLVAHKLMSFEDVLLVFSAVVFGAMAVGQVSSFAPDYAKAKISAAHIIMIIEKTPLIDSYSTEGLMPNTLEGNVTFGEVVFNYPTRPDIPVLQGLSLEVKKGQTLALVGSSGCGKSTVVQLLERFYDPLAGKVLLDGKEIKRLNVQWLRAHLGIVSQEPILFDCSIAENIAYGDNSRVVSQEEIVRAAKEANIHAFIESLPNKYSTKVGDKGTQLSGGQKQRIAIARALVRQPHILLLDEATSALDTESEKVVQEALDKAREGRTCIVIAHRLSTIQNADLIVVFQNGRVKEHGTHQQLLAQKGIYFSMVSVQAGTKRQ

For `COc1ccc2c3c(c4cc(OC)c(OC)cc4c2c1)C[C@@]1(CO)CCCN1C3`, the inhibition result in data set [1], in data set [6], in data set [7], in data set [8] and in data set [22] was “Active” in each case. Further, the Activity in data set [2] is given as 67.01%; in data set [5], “Non-toxic”; in [11], 12.08%; in data set [12], 18.33%; in data set [16], 1.13%; in data set [20], 18.53%. In data set [23], the Activity amounted to 28.7%. Moreover, in data set [3], the inhibition in vivo at 10 mg/kg came out at 54.8%. The inhibition result in data set [4] was “Dose-dependent effect”. In data set [9], the result was inactive. The “fractional inhibitory concentration index (FICI)” value turned out to be 0.391 in data set [10], 0.523 in data set [13] and 1.002 in data set [19]. The inhibition in vivo at 5 mg/kg in [14] is 38.4%. Moreover, the IC50 in data set [15] was found to be 160 nM; in data set [17] it was 120 nM; in [18], 60 nM; in data set [21], 60 nM.

For orientation: IC50 means the midpoint of a concentration-inhibition curve.
